In ChEMBL document CHEMBL3046550, “Design, synthesis, and insecticidal evaluation of new benzoylureas containing amide and sulfonate groups based on the sulfonylurea receptor protein binding site for diflubenzuron and glibenclamide” (2013):

Legend:
Assay type in all cases: functional
Conditions in all cases: 96 h
[1] = test system: Mythimna separata; test: Larvicidal activity against fourth instar larvae of Mythimna separata (Oriental armyworm) infected compound-treated corn leaves assessed as mortality at 50 mg/l measured after 4 days
Summary of the method: (§1)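 Petri dishes each infested with 10 fourth-instar larvae; percentage mortality scored 4 days after treatment. Three replicates per treatment, with the reported value the mean of the three.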

[2] = test system: Plutella xylostella; test: Larvicidal activity against second-instar larvae of Plutella xylostella (diamondback moth) infected in compound-treated cabbage leaves assessed as mortality at 200 mg/l measured after 4 days
Summary of the method: (§2)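 Test solutions at the different concentrations were made by dissolving compounds in DMF and adding distilled water.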

[3] = test system: Mythimna separata; test: Larvicidal activity against fourth instar larvae ofMythimna separata (Oriental armyworm) infected compound-treated corn leaves assessed as mortality at 200 mg/l measured after 4 days; summary of the method: as §1
[4] = test system: Mythimna separata; test: Larvicidal activity against fourth instar larvae of Mythimna separata (Oriental armyworm) infected compound-treated corn leaves assessed as mortality at 100 mg/l measured after 4 days; summary of the method: as §1
[5] = test system: Plutella xylostella; test: Larvicidal activity against second-instar larvae of Plutella xylostella (diamondback moth) infected in compound-treated cabbage leaves assessed as mortality at 20 mg/l measured after 4 days; summary of the method: as §2
[6] = test system: Mythimna separata; test: Larvicidal activity against fourth instar larvae of Mythimna separata (Oriental armyworm) infected compound-treated corn leaves assessed as mortality at 10 mg/l measured after 4 days; summary of the method: as §1
[7] = test system: Mythimna separata; test: Larvicidal activity against fourth instar larvae of Mythimna separata (Oriental armyworm) infected compound-treated corn leaves assessed as mortality at 20 mg/l measured after 4 days; summary of the method: as §1
[8] = test system: Mythimna separata; test: Larvicidal activity against fourth instar larvae of Mythimna separata (Oriental armyworm) infected compound-treated corn leaves assessed as mortality at 5 mg/l measured after 4 days; summary of the method: as §1
[9] = test system: Plutella xylostella; test: Larvicidal activity against second-instar larvae of Plutella xylostella (diamondback moth) infected in compound-treated cabbage leaves assessed as mortality at 5 mg/l measured after 4 days; summary of the method: as §2
[10] = test system: Plutella xylostella; test: Larvicidal activity against second-instar larvae of Plutella xylostella (diamondback moth) infected in compound-treated cabbage leaves assessed as mortality at 2 mg/l measured after 4 days; summary of the method: as §2
[11] = test system: Mythimna separata; test: Larvicidal activity against fourth instar larvae of Mythimna separata (Oriental armyworm) infected compound-treated corn leaves assessed as mortality at 1 mg/l measured after 4 days; summary of the method: as §1
[12] = test system: Mythimna separata; test: Larvicidal activity against fourth instar larvae of Mythimna separata (Oriental armyworm) infected compound-treated corn leaves assessed as mortality at 2.5 mg/l measured after 4 days; summary of the method: as §1

O=C(NC(=O)c1c(F)cccc1F)Nc1ccc(S(=O)(=O)OCCF)cc1
mortality at 50 µg/mL [1]: 0%
mortality at 200 µg/mL [2]: 20%
mortality at 200 µg/mL [3]: 100%
mortality at 100 µg/mL [4]: 100%

O=C(NC(=O)c1c(F)cccc1F)Nc1ccc(S(=O)(=O)OCCCl)cc1
mortality at 50 µg/mL [1]: 40%
mortality at 200 µg/mL [2]: 30%
mortality at 200 µg/mL [3]: 100%
mortality at 100 µg/mL [4]: 100%

O=C(NC(=O)c1c(F)cccc1F)Nc1ccc(S(=O)(=O)OC(C(F)(F)F)C(F)(F)F)cc1
mortality at 20 µg/mL [5]: 20%
mortality at 200 µg/mL [2]: 60%
mortality at 200 µg/mL [3]: 0%

O=C(NC(=O)c1c(F)cccc1F)Nc1ccc(S(=O)(=O)OCCCCCl)cc1
mortality at 50 µg/mL [1]: 20%
mortality at 200 µg/mL [2]: 20%
mortality at 200 µg/mL [3]: 100%
mortality at 100 µg/mL [4]: 100%

CCCCCOS(=O)(=O)c1ccc(NC(=O)NC(=O)c2c(F)cccc2F)cc1
mortality at 50 µg/mL [1]: 60%
mortality at 200 µg/mL [2]: 30%
mortality at 10 µg/mL [6]: 95%
mortality at 200 µg/mL [3]: 100%
mortality at 100 µg/mL [4]: 100%

CC(C)(C)NC(=O)c1ccc(NC(=O)NC(=O)c2c(F)cccc2F)cc1
mortality at 50 µg/mL [1]: 50%
mortality at 200 µg/mL [2]: 0%
mortality at 200 µg/mL [3]: 100%
mortality at 100 µg/mL [4]: 100%

CC(C)N(C(=O)c1ccc(NC(=O)NC(=O)c2c(F)cccc2F)cc1)C(C)C
mortality at 20 µg/mL [5]: 100%
mortality at 200 µg/mL [3]: 0%

CN(C(=O)c1ccc(NC(=O)NC(=O)c2c(F)cccc2F)cc1)c1ccc(Cl)cc1
mortality at 200 µg/mL [2]: 0%
mortality at 200 µg/mL [3]: 0%

O=C(NC(=O)c1c(F)cccc1F)Nc1ccc(C(=O)Nc2ccc(Cl)cc2)cc1
mortality at 200 µg/mL [2]: 0%
mortality at 200 µg/mL [3]: 0%

CCCCNC(=O)c1ccc(NC(=O)NC(=O)c2c(F)cccc2F)cc1
mortality at 200 µg/mL [2]: 0%
mortality at 200 µg/mL [3]: 0%

O=C(NC(=O)c1c(F)cccc1F)Nc1ccc(C(=O)N2CCOCC2)cc1
mortality at 200 µg/mL [2]: 0%
mortality at 200 µg/mL [3]: 0%

CC(C)(C)c1ccc(CNC(=O)c2ccc(NC(=O)NC(=O)c3c(F)cccc3F)cc2)cc1
mortality at 200 µg/mL [2]: 0%
mortality at 200 µg/mL [3]: 0%

O=C(NC(=O)c1c(F)cccc1F)Nc1ccc(S(=O)(=O)Oc2ccc(Cl)cc2)cc1
mortality at 200 µg/mL [2]: 0%
mortality at 200 µg/mL [3]: 0%

CC1CCC(C(C)C)C(OS(=O)(=O)c2ccc(NC(=O)NC(=O)c3c(F)cccc3F)cc2)C1 (stereo not drawn)
mortality at 200 µg/mL [2]: 0%
mortality at 200 µg/mL [3]: 0%

O=C(NC(=O)c1c(F)cccc1F)Nc1ccc(S(=O)(=O)OCC(F)(F)F)cc1
mortality at 50 µg/mL [1]: 100%
mortality at 20 µg/mL [7]: 100%
mortality at 5 µg/mL [8]: 60%
mortality at 20 µg/mL [5]: 100%
mortality at 200 µg/mL [2]: 100%
mortality at 10 µg/mL [6]: 100%
mortality at 200 µg/mL [3]: 100%
mortality at 5 µg/mL [9]: 90%
mortality at 2 µg/mL [10]: 40%
mortality at 100 µg/mL [4]: 100%

O=C(NC(=O)c1c(F)cccc1F)Nc1ccc(CO/N=C(/c2ccc(Cl)cc2)C2CC2)cc1 [FLUCYCLOXURON]
mortality at 5 µg/mL [8]: 90%
mortality at 1 µg/mL [11]: 10%
mortality at 2.5 µg/mL [12]: 50%
